In test [1] the target is Cell division cycle 7-related protein kinase (Homo sapiens) (UniProt O00311). The experiment in a line: Inhibition of human recombinant CDC7 at 15 nM in presence of ATP by radiometric assay relative to control.
The target in test [2] is Serine/threonine-protein kinase Nek6 (Homo sapiens) (UniProt Q9HC98). The experiment in a line: Inhibition of human recombinant NEK6 at 15 nM in presence of ATP by radiometric assay relative to control.
Test [3] deals with Dual specificity mitogen-activated protein kinase kinase 2 (Homo sapiens) (UniProt P36507). The experiment in a line: Inhibition of human recombinant MAP2K2 at 15 nM related to control ULK1.
Chain of Dual specificity mitogen-activated protein kinase kinase 2 (Homo sapiens) (P36507 whole entry): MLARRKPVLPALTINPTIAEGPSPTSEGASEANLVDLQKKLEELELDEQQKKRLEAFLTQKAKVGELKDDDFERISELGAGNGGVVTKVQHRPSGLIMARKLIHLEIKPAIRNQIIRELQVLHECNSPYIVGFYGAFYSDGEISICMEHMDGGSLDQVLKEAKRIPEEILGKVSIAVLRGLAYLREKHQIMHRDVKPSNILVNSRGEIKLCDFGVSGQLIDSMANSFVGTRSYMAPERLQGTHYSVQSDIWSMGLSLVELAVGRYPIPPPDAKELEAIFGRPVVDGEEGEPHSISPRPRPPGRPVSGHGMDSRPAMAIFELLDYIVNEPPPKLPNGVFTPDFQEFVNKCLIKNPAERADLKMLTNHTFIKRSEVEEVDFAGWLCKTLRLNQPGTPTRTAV
Test [4] deals with TGF-beta receptor type-2 (Homo sapiens) (UniProt P37173). Kind of test: Inhibition of human recombinant TGFbR2 at 15 nM in presence of ATP by radiometric assay relative to control.
Chain of TGF-beta receptor type-2 (Homo sapiens) (P37173 whole entry): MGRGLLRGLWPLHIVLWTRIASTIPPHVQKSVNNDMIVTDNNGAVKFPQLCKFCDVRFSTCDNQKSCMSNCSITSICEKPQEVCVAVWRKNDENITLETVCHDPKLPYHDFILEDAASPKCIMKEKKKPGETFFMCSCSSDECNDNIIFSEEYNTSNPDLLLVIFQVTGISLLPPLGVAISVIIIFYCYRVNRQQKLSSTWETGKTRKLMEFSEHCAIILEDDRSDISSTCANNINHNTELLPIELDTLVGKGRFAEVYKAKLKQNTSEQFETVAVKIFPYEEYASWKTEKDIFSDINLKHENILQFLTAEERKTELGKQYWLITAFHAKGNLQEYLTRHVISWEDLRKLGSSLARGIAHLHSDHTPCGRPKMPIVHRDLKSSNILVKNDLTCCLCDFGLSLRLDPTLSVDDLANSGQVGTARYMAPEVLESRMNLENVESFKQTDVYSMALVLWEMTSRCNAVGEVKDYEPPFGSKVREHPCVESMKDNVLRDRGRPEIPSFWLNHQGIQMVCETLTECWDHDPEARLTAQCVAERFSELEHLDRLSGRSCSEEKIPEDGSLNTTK
The next test is filed under the species Homo sapiens. Kind of test: Inhibition of human recombinant CK1d at 15 nM in presence of ATP by radiometric assay relative to control.
Test [5] concerns the target T1, Serine/threonine-protein kinase Nek1 (Homo sapiens) (UniProt Q96PY6).
T1 sequence (whole entry): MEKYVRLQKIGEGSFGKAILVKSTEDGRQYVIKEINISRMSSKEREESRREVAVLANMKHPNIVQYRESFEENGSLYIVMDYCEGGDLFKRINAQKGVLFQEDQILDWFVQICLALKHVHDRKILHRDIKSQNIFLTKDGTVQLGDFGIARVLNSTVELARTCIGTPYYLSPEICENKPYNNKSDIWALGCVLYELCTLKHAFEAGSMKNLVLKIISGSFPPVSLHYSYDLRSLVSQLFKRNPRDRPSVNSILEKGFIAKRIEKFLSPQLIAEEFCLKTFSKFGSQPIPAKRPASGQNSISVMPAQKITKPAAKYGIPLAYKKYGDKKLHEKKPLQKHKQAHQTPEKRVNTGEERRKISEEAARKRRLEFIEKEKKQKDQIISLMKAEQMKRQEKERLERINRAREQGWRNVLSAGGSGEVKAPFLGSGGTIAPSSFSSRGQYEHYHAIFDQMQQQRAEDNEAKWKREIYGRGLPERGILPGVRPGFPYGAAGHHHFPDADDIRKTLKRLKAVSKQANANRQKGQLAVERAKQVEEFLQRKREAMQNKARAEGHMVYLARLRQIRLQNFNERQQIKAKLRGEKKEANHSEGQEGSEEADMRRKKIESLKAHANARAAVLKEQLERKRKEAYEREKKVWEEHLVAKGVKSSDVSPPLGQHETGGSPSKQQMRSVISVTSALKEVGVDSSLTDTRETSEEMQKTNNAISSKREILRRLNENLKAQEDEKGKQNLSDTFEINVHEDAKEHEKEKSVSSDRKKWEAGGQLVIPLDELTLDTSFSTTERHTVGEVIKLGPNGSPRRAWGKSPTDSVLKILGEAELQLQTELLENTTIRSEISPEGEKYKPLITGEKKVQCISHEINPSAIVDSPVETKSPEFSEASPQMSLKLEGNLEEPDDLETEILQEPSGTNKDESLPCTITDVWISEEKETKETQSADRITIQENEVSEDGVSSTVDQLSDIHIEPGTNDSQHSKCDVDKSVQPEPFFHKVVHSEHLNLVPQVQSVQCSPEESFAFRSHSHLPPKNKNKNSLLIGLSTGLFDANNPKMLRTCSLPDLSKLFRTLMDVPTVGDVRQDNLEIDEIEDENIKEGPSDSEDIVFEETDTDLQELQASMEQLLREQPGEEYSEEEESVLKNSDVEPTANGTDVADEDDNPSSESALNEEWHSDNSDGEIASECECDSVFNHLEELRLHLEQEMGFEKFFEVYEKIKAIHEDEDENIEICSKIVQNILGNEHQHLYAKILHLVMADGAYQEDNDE
Kind of test: Inhibition of human recombinant NEK1 at 15 nM in presence of ATP by radiometric assay relative to control.

The target of test [6] is 5'-AMP-activated protein kinase catalytic subunit alpha-2 (Homo sapiens) (UniProt P54646). Kind of test: Inhibition of human recombinant AMPKa2 at 500 nM related to control ULK1. In a few lines:
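Panel of 327 recombinant human kinases, each assayed in vitro by radiometric activity assay in duplicate at a single inhibitor concentration per compound, chosen with reference to its ULK1 inhibition. Activity remaining was expressed as percent of vehicle control, and percent inhibition was calculated as 100 minus percent activity remaining.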

Test [7] deals with Protein kinase C gamma type (Homo sapiens) (UniProt P05129). Kind of test: Inhibition of human recombinant PKCg at 500 nM in presence of ATP by radiometric assay relative to control.
Test [8] concerns the target Myosin light chain kinase, smooth muscle (Homo sapiens) (UniProt Q15746). Kind of test: Inhibition of human recombinant smMLCK at 500 nM related to control ULK1.
Test [9] has as its target T2, Aurora kinase C (Homo sapiens) (UniProt Q9UQB9).
T2 sequence (whole entry): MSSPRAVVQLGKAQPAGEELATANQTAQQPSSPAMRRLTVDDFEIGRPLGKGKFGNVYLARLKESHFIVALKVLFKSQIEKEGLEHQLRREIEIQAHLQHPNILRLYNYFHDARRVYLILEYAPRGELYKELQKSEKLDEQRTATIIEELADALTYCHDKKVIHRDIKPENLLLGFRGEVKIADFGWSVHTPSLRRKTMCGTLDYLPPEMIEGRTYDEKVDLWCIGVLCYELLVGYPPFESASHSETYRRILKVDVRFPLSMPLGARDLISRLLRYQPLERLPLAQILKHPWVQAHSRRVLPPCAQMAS
Kind of test: Inhibition of human recombinant AurC at 500 nM in presence of ATP by radiometric assay relative to control. In outline:
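Part of a radiometric in vitro activity panel of 327 recombinant human kinases. Each kinase was tested in duplicate at one inhibitor concentration. Activity remaining was expressed as a percentage of the vehicle control, and percent inhibition was taken as 100 minus that value.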

Chain of Serine/threonine-protein kinase Nek6 (Homo sapiens) (Q9HC98 whole entry): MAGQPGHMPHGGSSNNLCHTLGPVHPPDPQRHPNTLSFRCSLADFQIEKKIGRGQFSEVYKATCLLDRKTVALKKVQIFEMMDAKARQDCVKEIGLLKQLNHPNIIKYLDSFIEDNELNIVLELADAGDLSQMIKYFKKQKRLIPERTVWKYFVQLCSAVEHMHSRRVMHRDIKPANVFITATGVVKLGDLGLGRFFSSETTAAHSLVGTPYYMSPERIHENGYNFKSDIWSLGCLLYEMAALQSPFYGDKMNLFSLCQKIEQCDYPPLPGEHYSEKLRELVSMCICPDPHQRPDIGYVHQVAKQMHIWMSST
Chain of 5'-AMP-activated protein kinase catalytic subunit alpha-2 (Homo sapiens) (P54646 whole entry, looked up): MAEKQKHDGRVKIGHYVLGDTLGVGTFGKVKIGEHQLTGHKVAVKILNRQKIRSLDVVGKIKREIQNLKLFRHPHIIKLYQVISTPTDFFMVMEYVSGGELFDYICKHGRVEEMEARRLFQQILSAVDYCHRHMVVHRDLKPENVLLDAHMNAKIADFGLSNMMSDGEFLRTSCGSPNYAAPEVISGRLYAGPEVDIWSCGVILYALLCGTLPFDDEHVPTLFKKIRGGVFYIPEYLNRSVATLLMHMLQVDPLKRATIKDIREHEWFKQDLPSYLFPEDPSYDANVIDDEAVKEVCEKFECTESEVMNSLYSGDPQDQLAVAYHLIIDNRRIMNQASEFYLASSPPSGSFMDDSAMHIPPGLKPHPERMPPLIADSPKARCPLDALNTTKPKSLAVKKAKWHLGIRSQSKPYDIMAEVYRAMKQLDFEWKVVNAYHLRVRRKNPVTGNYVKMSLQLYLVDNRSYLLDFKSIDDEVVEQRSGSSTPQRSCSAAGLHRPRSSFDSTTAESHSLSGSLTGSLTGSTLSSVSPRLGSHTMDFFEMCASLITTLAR
Chain of Cell division cycle 7-related protein kinase (Homo sapiens) (O00311 whole entry, looked up): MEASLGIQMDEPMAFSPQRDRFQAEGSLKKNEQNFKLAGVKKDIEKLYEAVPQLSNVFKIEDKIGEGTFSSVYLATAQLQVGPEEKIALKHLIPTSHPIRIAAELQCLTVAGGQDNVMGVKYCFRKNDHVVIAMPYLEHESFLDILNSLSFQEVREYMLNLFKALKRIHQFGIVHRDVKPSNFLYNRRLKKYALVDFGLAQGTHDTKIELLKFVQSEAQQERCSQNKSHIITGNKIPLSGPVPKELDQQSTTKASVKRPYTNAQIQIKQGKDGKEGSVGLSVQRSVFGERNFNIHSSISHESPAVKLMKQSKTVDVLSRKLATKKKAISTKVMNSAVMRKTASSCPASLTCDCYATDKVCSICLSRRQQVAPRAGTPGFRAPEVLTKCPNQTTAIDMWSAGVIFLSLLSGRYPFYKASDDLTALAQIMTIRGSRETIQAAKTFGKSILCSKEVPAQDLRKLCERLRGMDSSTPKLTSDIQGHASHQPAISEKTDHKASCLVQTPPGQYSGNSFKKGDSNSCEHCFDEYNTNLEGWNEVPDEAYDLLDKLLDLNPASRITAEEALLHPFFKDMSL
Chain of Myosin light chain kinase, smooth muscle (Homo sapiens) (Q15746 whole entry): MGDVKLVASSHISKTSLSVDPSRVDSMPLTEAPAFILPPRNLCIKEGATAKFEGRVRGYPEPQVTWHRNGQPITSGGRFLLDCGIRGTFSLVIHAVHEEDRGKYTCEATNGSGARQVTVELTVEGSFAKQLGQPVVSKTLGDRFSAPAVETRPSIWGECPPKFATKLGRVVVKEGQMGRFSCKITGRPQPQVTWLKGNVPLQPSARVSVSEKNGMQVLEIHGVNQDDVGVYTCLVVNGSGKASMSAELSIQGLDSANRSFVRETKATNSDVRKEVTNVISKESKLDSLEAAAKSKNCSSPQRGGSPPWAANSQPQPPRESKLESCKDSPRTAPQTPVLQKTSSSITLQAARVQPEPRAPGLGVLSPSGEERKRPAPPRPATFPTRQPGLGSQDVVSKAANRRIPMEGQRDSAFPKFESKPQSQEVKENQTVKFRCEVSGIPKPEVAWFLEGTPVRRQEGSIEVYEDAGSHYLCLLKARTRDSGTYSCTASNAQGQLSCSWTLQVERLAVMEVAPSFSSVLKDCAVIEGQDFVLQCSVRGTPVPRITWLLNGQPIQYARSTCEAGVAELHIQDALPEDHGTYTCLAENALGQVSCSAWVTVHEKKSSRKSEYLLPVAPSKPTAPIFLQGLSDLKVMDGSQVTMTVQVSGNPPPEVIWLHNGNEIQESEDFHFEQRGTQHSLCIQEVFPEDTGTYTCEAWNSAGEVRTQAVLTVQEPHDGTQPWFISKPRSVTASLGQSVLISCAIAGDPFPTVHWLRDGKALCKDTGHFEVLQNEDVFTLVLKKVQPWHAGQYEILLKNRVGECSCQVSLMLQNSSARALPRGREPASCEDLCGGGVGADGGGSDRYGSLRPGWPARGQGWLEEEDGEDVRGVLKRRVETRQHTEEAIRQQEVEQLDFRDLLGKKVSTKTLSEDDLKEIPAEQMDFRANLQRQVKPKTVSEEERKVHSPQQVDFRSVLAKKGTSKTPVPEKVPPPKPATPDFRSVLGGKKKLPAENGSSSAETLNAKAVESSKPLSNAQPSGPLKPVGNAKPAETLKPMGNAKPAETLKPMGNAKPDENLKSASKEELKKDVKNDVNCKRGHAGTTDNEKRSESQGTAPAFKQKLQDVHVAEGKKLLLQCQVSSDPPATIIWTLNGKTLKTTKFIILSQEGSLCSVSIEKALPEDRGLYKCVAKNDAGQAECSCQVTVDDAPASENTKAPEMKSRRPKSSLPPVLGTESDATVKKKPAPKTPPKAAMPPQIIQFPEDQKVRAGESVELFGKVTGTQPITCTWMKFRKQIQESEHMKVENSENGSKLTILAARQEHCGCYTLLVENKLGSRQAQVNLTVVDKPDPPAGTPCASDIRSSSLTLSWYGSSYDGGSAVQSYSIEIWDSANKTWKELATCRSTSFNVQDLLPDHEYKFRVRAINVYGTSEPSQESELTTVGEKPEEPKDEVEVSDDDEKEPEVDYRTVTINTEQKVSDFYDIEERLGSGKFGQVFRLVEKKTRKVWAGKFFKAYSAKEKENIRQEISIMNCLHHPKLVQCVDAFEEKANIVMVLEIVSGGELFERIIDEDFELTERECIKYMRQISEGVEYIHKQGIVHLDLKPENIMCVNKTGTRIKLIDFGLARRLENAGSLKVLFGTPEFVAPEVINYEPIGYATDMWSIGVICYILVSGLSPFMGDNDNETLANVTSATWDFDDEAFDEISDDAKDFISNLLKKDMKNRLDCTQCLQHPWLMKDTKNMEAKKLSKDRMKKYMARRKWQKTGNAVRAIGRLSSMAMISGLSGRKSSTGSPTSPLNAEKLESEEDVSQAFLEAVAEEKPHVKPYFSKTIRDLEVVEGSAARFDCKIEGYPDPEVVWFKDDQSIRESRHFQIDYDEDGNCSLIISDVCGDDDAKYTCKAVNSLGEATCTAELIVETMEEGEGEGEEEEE

On to `CC(C)[C@H](NC(=O)c1cc(-c2cnn3cc(-c4ccc(OCCN5CCCCC5)cc4)cnc23)cs1)C(F)(F)F`, for which the inhibition was found to be 8% in test [1]; 1% in test [2]; 42% in [4]; 3% in the test listed under Homo sapiens; 3% in test [5]. In [3], the fold change (FC) is 0.

Consider `CNC(=O)c1ccccc1Oc1nc(Nc2cc(OC)c(OC)c(OC)c2)ncc1Br`, for which the fold change (FC) in test [6] was found to be 0.77; in test [8] it was 0.07. The inhibition was determined as 9% in test [7] and 73% in test [9].

A word on the inhibition: it is the relative decrease from the control value, in per cent.

Source of the values: ChEMBL document CHEMBL5653631, “A Potent and Selective ULK1 Inhibitor Suppresses Autophagy and Sensitizes Cancer Cells to Nutrient Stress” (iScience, 2018).
